Measured values reported in ChEMBL document CHEMBL4014336 (J Med Chem, 2017).
Converted amounts (≈) assume the structure as drawn.

Columns and labels:
[1] = Protein binding in human plasma; assay type: ADME, cell-free; settings: read-out: PPB (converted)
[2] = Metabolic stability in cynomolgus monkey liver microsomes assessed as UGT-mediated glucuronidation of compound by measuring half life in presence of UDPGA; assay type: ADME, Macaca fascicularis
Method in brief: (§1)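 Liver microsomal glucuronidation incubations in the presence of UDPGA; parent half-life determined.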

[3] = Metabolic stability in dog liver microsomes assessed as UGT-mediated glucuronidation of compound by measuring half life in presence of UDPGA; assay type: ADME, Canis lupus familiaris; method in brief: as §1
[4] = tested on: Plasma; experiment: Fraction unbound in cynomolgus monkey plasma at 1 mg/kg after 24 hrs; assay type: ADME, organism-based, Macaca fascicularis; settings: in vivo
[5] = Aqueous solubility of the compound in pH 6.5 solution; assay type: physicochemical; settings: pH 6.5, pH 6.5
Method in brief: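 Aqueous solubility measured at pH 6.5.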

[6] = Total plasma clearance in cynomolgus monkey at 1 mg/kg, iv; assay type: ADME, organism-based, Macaca fascicularis
[7] = tested on: HepG2; experiment: Cytotoxicity against human HepG2 cells at 80 uM; assay type: cell-based; settings: hepg2, 80 µM
Method in brief: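 HepG2 cells exposed at 80 μM; cytotoxicity assessed.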

[8] = Protein binding in rat plasma; assay type: ADME, cell-free; settings: read-out: PPB (converted)
[9] = AUC (0 to 24 hrs) in dog at 1 mg/kg, iv; assay type: ADME, organism-based, Canis lupus familiaris; set-up: time < 24 hr, dose 1 mg/kg, route intravenous; settings: in vivo
[10] = molecular target: Cytochrome P450 2C8 (Homo sapiens, UniProt P10632); experiment: Inhibition of CYP2C8 (unknown origin); assay type: ADME
Sequence of Cytochrome P450 2C8 (P10632 whole entry): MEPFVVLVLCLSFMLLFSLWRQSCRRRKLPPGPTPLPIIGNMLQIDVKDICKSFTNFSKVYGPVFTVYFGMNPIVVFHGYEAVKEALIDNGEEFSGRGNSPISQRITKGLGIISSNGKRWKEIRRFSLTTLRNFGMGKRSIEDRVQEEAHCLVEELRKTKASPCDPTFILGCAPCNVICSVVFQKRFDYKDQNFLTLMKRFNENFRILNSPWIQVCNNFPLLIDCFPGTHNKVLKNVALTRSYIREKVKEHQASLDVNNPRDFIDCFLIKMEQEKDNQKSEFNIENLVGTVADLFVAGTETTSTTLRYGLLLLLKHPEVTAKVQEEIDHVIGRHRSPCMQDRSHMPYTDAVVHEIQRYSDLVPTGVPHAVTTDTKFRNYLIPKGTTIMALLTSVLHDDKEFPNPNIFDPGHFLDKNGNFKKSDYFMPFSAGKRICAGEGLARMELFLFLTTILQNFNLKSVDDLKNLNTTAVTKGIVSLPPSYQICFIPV

[11] = tested on: Cynomolgus monkey; experiment: Toxicity in cynomolgus monkey assessed as HPA axis activation by measuring DHEAS level at 1 to 10 mg/kg for 7 days; assay type: organism-based, Macaca fascicularis; settings: in vivo, 168 h
[12] = Metabolic stability in human liver microsomes assessed as UGT-mediated glucuronidation of compound by measuring half life in presence of UDPGA; assay type: ADME; method in brief: as §1
[13] = Half life in human liver microsomes; assay type: ADME, microsome
Method in brief: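 Human liver microsome incubation; parent half-life determined.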

[14] = tested on: Mus musculus; experiment: In vivo inhibition of 11beta-HSD1 in po dosed non-fasting diet-induced obese mouse assessed as decrease in corticosterone excursion in plasma pretreated for 60 mins followed by DHC administration measured up to 120 mins by enzyme immunosorbent assay; assay type: functional
Method in brief: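 Nonfasting diet-induced obese male mice, groups of n = 6 matched for body weight; tail bleed at −60 min, then oral vehicle (0.5% Methocel, 0.1% Tween 80 in water) or drug. At 60 min, bleed and oral DHC 10 mg/kg. Bleeds at 30, 60 and 120 min post-DHC. Plasma corticosterone measured by enzyme immunosorbent assay; drug levels in terminal bleed.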

[15] = tested on: Liver; experiment: Metabolic stability in mouse liver microsomes assessed as parent compound remaining after 10 mins; assay type: ADME, microsome; settings: microsomes, 10 min
Method in brief: (§2)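 Parent compound remaining after a 10 min incubation with human, mouse or rat liver microsomes.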

[16] = Permeability from basolateral to apical side in human Caco2 cells; assay type: ADME, cell-based; settings: Caco-2, read-out: permeability
[17] = tested on: Cynomolgus monkey; experiment: In vivo inhibition of 11beta-HSD1 in non-fasting diet-induced obese cynomolgus monkey assessed as plasma concentration required to show decrease in corticosterone excursion pretreated via oral gavage for 30 mins followed by DHC administration measured up to 60 mins by enzyme immunosorbent assay; assay type: functional, organism-based; settings: Macaca fascicularis
Method in brief: (§3)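 Cynomolgus monkeys given test compound at a predetermined time before the experiment, chosen from its pharmacokinetics. Substrate DHC (rodent substrate, used in place of cortisone) given afterwards. Blood sampled at various times. Design otherwise similar to the mouse DHC challenge.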

[18] = AUC (0 to 24 hrs) in mouse at 5 mg/kg, iv; assay type: ADME, organism-based; set-up: time < 24 hr, dose 5 mg/kg, route intravenous; settings: in vivo
[19] = AUC (0 to 24 hrs) in rat at 300 mg/kg; assay type: ADME, organism-based; set-up: dose 300 mg/kg, time < 24 hr; settings: in vivo
[20] = tested on: Plasma; experiment: Drug uptake in po dosed non-fasting diet-induced obese mouse plasma after 3 hrs; assay type: ADME, organism-based; settings: in vivo
Method in brief: (§4)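 Nonfasting diet-induced obese male mice, groups of n = 6 matched for body weight. Tail bleed at −60 min, then oral dosing with vehicle (0.5% Methocel, 0.1% Tween 80 in water) or drug. DHC 10 mg/kg given orally 60 min later. Bleeds at 30, 60 and 120 min after DHC. Plasma corticosterone measured by enzyme immunosorbent assay. Drug levels measured in terminal bleed samples.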

[21] = Protein binding in cynomolgus monkey plasma; assay type: ADME, cell-free, Macaca fascicularis; settings: read-out: PPB (converted)
[22] = tested on: Plasma; experiment: Drug metabolism in dog plasma assessed as ketone A formation at 1 mg/kg, iv; assay type: ADME, organism-based, Canis lupus familiaris; settings: in vivo
[23] = molecular target: 11-beta-hydroxysteroid dehydrogenase 1 (Mus musculus, UniProt P50172); experiment: Inhibition of 11beta-HSD1 in mouse 3T3L1 cells; assay type: cell-based
Sequence of 11-beta-hydroxysteroid dehydrogenase 1 (P50172 whole entry): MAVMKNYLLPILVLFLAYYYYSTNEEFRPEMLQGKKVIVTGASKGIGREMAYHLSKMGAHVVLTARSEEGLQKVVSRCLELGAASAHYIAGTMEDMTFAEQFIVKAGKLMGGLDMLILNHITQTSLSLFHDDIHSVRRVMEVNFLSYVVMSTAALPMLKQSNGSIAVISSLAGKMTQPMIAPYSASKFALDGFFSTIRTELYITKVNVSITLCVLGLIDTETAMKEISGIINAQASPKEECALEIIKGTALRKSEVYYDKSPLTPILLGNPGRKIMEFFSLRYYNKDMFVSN
Method in brief: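 Mouse adipocyte-like 3T3-L1 cell line, not genetically manipulated, so that inhibition acts on the cells' native mouse 11β-HSD1 activity.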

[24] = Protein binding in dog plasma; assay type: ADME, cell-free, Canis lupus familiaris; settings: read-out: PPB (converted)
[25] = molecular target: 11-beta-hydroxysteroid dehydrogenase type 2 (Homo sapiens, UniProt P80365); experiment: Inhibition of human 11beta-HSD2 up to 30 uM
Sequence of 11-beta-hydroxysteroid dehydrogenase type 2 (Homo sapiens, UniProt P80365) (P80365 whole entry): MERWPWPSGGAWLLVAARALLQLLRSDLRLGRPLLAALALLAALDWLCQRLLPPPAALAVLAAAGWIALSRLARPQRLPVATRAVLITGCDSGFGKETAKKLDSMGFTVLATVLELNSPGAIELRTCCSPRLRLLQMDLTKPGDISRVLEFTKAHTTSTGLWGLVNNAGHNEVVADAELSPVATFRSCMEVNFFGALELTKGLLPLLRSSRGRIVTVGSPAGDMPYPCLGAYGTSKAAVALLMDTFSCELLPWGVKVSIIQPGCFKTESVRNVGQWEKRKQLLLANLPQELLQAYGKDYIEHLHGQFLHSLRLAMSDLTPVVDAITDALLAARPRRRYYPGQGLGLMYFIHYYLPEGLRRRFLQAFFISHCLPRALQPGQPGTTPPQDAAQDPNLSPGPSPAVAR
Method in brief: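 Human 11β-HSD2 counter-screen in vitro; compound tested up to 30 μM.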

[26] = tested on: Rattus norvegicus; experiment: Toxicity in rat assessed as hypertension at 300 mg/kg for 2 weeks; assay type: organism-based; settings: in vivo, 336 h
Method in brief: (§5)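 Exploratory rat toxicology study lasting 2 weeks, with 300 mg/kg as the highest dose given. The study assessed hypokalemia, plasma volume expansion, hypertension and renal toxicity.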

[27] = tested on: Plasma; experiment: Drug metabolism in rat plasma assessed as ketone A formation at […], iv; assay type: ADME, organism-based; settings: in vivo
[28] = tested on: Rattus norvegicus; experiment: Toxicity in rat assessed as plasma volume expansion at 300 mg/kg for 2 weeks; assay type: organism-based; settings: in vivo, 336 h; method in brief: as §5
[29] = Total plasma clearance in mouse at 5 mg/kg, iv; assay type: ADME, organism-based
[30] = in vivo; settings: mouse, liver / plasma, iv, 5 mg/kg
[31] = tested on: Liver; experiment: Metabolic stability in rat liver microsomes assessed as parent compound remaining after 10 mins; assay type: ADME, microsome; settings: microsomes, 10 min; method in brief: as §2
[32] = molecular target: Cytochrome P450 2E1 (Homo sapiens, UniProt P05181); experiment: Inhibition of CYP2E1 (unknown origin); assay type: ADME
Sequence of Cytochrome P450 2E1 (P05181 whole entry): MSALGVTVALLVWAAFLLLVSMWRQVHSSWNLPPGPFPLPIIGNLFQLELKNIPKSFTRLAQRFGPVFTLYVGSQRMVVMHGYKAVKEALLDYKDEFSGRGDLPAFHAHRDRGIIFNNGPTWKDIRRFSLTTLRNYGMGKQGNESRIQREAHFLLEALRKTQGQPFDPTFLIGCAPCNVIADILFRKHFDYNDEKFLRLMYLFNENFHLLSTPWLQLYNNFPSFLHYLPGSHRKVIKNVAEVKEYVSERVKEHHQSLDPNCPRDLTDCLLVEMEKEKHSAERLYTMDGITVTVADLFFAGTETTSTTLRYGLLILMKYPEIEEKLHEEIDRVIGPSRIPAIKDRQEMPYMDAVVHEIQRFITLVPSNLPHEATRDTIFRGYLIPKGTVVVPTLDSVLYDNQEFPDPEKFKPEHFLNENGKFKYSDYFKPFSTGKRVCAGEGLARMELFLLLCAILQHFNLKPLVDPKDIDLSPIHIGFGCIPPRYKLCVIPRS

[33] = Oral bioavailability in dog at 2 mg/kg; assay type: ADME, organism-based, Canis lupus familiaris; settings: in vivo
[34] = tested on: Mus musculus; experiment: In vivo inhibition of 11beta-HSD1 in po dosed non-fasting diet-induced obese mouse assessed as plasma concentration required to show decrease in corticosterone excursion pretreated for 60 mins followed by DHC administration measured up to 120 mins by enzyme immunosorbent assay; assay type: functional, organism-based; method in brief: as §4
[35] = Volume of distribution at steady state in dog at 1 mg/kg, iv; assay type: ADME, organism-based, Canis lupus familiaris; settings: in vivo, read-out: Vdss
[36] = tested on: Cynomolgus monkey; experiment: In vivo inhibition of 11beta-HSD1 in non-fasting diet-induced obese cynomolgus monkey assessed as decrease in corticosterone excursion in plasma pretreated via oral gavage for 30 mins followed by DHC administration measured up to 60 mins by enzyme immunosorbent assay; assay type: functional; settings: Macaca fascicularis; method in brief: as §3
[37] = tested on: Rattus norvegicus; experiment: MRT in rat at […], iv; assay type: ADME, organism-based; settings: in vivo
[38] = MRT in dog at 1 mg/kg, iv; assay type: ADME, organism-based, Canis lupus familiaris; settings: in vivo
[39] = molecular target: 11-beta-hydroxysteroid dehydrogenase type 2 (Mus musculus, UniProt P51661); experiment: Inhibition of mouse 11beta-HSD2
Sequence of 11-beta-hydroxysteroid dehydrogenase type 2 (Mus musculus, UniProt P51661) (P51661 whole entry): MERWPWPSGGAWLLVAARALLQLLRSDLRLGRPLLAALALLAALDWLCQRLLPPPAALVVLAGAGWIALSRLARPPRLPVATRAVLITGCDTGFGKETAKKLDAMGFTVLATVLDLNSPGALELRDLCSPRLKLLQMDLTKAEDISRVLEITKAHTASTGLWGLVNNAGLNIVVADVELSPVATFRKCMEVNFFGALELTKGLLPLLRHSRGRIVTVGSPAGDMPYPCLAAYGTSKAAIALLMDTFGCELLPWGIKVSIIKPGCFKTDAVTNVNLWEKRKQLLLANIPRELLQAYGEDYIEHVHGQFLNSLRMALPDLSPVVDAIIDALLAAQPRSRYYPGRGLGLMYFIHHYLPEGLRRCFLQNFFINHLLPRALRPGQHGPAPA

[40] = molecular target: Cytochrome P450 2A6 (Homo sapiens, UniProt P11509); experiment: Inhibition of CYP2A6 (unknown origin); assay type: ADME
Sequence of Cytochrome P450 2A6 (P11509 whole entry): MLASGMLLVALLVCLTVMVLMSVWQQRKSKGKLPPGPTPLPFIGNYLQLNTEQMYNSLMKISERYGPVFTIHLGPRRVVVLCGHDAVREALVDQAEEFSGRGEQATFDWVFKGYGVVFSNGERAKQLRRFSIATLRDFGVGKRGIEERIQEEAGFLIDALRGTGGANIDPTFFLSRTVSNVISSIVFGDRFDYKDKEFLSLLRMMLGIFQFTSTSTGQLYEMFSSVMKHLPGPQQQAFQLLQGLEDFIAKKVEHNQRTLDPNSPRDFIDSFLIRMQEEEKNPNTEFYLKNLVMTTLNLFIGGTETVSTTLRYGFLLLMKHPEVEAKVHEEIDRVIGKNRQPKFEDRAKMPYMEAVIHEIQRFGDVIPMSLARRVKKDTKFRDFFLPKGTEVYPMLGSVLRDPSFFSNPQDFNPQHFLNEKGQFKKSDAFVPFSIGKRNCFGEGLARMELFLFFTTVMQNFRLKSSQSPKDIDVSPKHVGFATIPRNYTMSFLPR

[41] = molecular target: hERG (Homo sapiens, UniProt Q12809); experiment: Inhibition of human ERG at 30 uM by patch clamp assay relative to control
Sequence of hERG (Q12809 whole entry): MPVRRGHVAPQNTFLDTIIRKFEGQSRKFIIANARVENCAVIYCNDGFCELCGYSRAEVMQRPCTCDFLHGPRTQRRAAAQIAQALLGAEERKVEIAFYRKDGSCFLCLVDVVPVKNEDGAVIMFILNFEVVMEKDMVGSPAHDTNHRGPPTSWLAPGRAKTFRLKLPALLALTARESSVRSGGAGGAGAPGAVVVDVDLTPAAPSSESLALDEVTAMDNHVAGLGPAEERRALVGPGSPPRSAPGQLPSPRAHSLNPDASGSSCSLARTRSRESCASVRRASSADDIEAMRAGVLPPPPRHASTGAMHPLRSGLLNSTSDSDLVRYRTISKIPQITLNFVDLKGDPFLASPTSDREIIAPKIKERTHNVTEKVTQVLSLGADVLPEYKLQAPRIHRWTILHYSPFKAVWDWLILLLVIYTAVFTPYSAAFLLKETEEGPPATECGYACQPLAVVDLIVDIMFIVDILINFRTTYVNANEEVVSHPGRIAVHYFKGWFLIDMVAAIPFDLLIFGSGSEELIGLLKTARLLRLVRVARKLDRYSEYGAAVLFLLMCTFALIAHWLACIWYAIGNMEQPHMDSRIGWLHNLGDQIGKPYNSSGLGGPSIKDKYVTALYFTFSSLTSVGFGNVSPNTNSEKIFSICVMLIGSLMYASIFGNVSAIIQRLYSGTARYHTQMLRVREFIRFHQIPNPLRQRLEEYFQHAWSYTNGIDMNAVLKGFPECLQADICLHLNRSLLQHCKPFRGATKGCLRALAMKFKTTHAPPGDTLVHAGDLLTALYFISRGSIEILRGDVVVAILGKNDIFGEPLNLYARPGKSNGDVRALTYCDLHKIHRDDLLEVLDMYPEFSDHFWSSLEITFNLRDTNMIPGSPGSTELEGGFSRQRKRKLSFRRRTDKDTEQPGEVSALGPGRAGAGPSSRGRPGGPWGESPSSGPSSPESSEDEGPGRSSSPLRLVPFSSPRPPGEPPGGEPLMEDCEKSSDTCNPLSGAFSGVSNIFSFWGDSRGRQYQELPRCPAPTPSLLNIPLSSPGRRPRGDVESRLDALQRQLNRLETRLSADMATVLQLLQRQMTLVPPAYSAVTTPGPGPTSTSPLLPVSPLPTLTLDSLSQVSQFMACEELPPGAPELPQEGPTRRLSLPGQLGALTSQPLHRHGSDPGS
Method in brief: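 hERG channel, patch clamp; percent inhibition at 30 μM.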

[42] = tested on: Rattus norvegicus; experiment: Toxicity in rat assessed as hypokalemia at 300 mg/kg for 2 weeks; assay type: organism-based; settings: in vivo, 336 h; method in brief: as §5

With `O=C(CC1(c2ccccc2)C2CC3CC1CC(C2)C3O)N1CC(O)C1` (stereo in doubt; form 2) the fraction unbound [1] was 0.46, the half-life [2] was greater than 3.33 h and the half-life [3] was greater than 3.33 h. The “Cp(f)” value [4] was 2 nM, the solubility [5] was 1800 µg/mL (≈ 5.27 mM) and the clearance [6] was 21.2 mL/min/kg. For the same compound, the Activity [7] was “Non-Toxic”, the fraction unbound [8] was 0.35 and the AUC(0-t) at 24 h [9] was 4.6 µM·h. The IC50 [10] was greater than 40000 nM, the Activity [11] was “Non-Toxic” and the half-life [12] was greater than 3.33 h. It also gave a half-life [13] of 2.02 h, an ED50 [14] of 8.6 mg/kg and a Stability [15] of 80%. It also gave a Papp B→A [16] of 28.5 ×10⁻⁶ cm/s, an EC50 [17] of 75 nM and an AUC(0-t) at 24 h [18] of 5 µM·h. The AUC(0-t) at 24 h [19] was no more than 650 µM·h, the Drug uptake [20] was “Dose-dependent effect” and the fraction unbound [21] was 0.32. The Drug metabolism [22] was “Metabolite_Detected”, the IC50 [23] was 28.6 nM and the fraction unbound [24] was 0.43. The “inhibition (INH)” value [25] was “Not Active”, the Activity [26] was “Non-Toxic” and the Drug metabolism [27] was “Metabolite_Detected”. The Activity [28] was “Non-Toxic”, the clearance [29] was 50 mL/min/kg and the Kp [30] was 1 to 56. It also gave a Stability [31] of 67%, an IC50 [32] greater than 40000 nM and a bioavailability [33] of 72%. For the same compound, the EC50 [34] was 850 nM, the Vd [35] was 3 L/kg and the ED50 [36] was 0.12 mg/kg. It also gave an MRT [37] of 1.3 h, an MRT [38] of 3.5 h and an IC50 [39] of 7900 nM. The IC50 [40] was greater than 40000 nM, the inhibition at 30 µM [41] was 10% and the Activity [42] was “Non-Toxic”.
